16 molecules from ChEMBL document CHEMBL1141592, “Synthesis and anti-inflammatory activities of mono-carbonyl analogues of curcumin” (2008) can be followed below.

The source made the active and inactive calls. The calls are words filed in the database; no cut-off is given here.

In assay [1] the test system is J774.A1. As to the kind of experiment: Antiinflammatory activity in mouse J774A.1 cells assessed as inhibition of lipopolysaccharide-induced TNFalpha production pretreated for 2 hrs at 10 uM before LPS challenge. In kind it is functional. In short, it runs like this: (§1)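 J774A.1 macrophages pretreated 2 h with test agent at 10 μM or vehicle, then stimulated with LPS 0.5 μg/ml for 24 h. Media collected and centrifuged (14,000 rpm, 5 min); TNF-α and IL-6 quantified by mouse ELISA kits. Total protein of viable cell pellets measured by Bio-Rad protein assay. Results expressed as percent of LPS control.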

Assay [2] deals with J774.A1. As to the kind of experiment: Antiinflammatory activity in mouse J774A.1 cells assessed as inhibition of lipopolysaccharide-induced IL6 production pretreated for 2 hrs at 10 uM before LPS challenge. It counts as functional, cell-based. In short, it runs like this: as §1

In the case of `COc1cc(/C=C2\CCC/C(=C\c3ccc(O)c(OC)c3)C2=O)ccc1O`, the result in the assay with J774.A1 [1] and in the assay with J774.A1 [2] was Active.
In the case of `COc1cc(/C=C2\CC/C(=C\c3ccc(OC4CCCCO4)c(OC)c3)C2=O)ccc1OC1CCCCO1` (stereo not drawn), the result with J774.A1 [1] was Active.
`CN(C)c1ccc(/C=C2\CCC/C(=C\c3ccc(N(C)C)cc3)C2=O)cc1`: the result in the assay on J774.A1 [1] and in the assay on J774.A1 [2] was Active.
`O=C(/C=C/c1ccc(OC2CCCCO2)cc1)/C=C/c1ccc(OC2CCCCO2)cc1` (stereo not drawn): the result with J774.A1 [1] was Active.
The same measure, in the same setting: the result for `COc1cc(/C=C2\CCC/C(=C\c3ccc(OC4CCCCO4)c(OC)c3)C2=O)ccc1OC1CCCCO1` (stereo not drawn) reads “Active”.
On to `CN(C)CCCOc1ccc(/C=C2\CC/C(=C\c3ccc(OCCCN(C)C)cc3)C2=O)cc1`, for which the outcome in the assay with J774.A1 [1] and in the assay with J774.A1 [2] was Active.
On to `C=CCOc1ccc(/C=C/C(=O)/C=C/c2ccc(OCC=C)cc2)cc1`, for which the outcome with J774.A1 [1] was Active.
The same measure, in the same setting: the result for `C=CCOc1ccc(/C=C2\CCC/C(=C\c3ccc(OCC=C)cc3)C2=O)cc1` reads “Active”.
For the molecule `COc1cc(/C=C/C(=O)/C=C/c2ccc(O)c(OC)c2)ccc1O`, the outcome in the assay on J774.A1 [1] and in the assay with J774.A1 [2] was Active.
As for `CN(C)c1ccc(/C=C2\CC/C(=C\c3ccc(N(C)C)cc3)C2=O)cc1`, the result with J774.A1 [1] and in the assay on J774.A1 [2] was Active.
Turning to `Cc1ccc(/C=C2\CC/C(=C\c3ccc(C)s3)C2=O)s1`, the outcome with J774.A1 [1] was Active.
Regarding `CN(C)c1ccc(/C=C/C(=O)/C=C/c2ccc(N(C)C)cc2)cc1`, the outcome in the assay on J774.A1 [1] and with J774.A1 [2] was Active.
`COc1cc(/C=C/C(=O)CC(=O)/C=C/c2ccc(O)c(OC)c2)ccc1O`: the outcome with J774.A1 [1] was Active.
`COc1cc(/C=C2\CC/C(=C\c3ccc(O)c(OC)c3)C2=O)ccc1O`: the outcome in the assay with J774.A1 [1] and in the assay with J774.A1 [2] was Active.
With `O=C1/C(=C/c2cccs2)CC/C1=C\c1cccs1`, the outcome in the assay with J774.A1 [1] was Active.
Same read-out and setting: the result for `O=C1/C(=C/c2ccc(Br)o2)CCC/C1=C\c1ccc(Br)o1` reads “Active”.
